Assay results from different studies.
Protocols differ between the studies behind these lines.
SIGMAR1: Sigma non-opioid intracellular receptor 1 (SIGMAR1, Homo sapiens, UniProt Q99720)
OPRK1: Kappa-type opioid receptor (OPRK1, Homo sapiens, UniProt P41145)
PPO3: PPO3 (Agaricus bisporus, UniProt C7FF04)
HTR2A: 5-hydroxytryptamine receptor 2A (HTR2A, Homo sapiens, UniProt P28223)

CCCn1nc(C(=O)N2CCCCC2)c2c1CCC(NCc1ccc(S(N)(=O)=O)cc1)C2 (stereo not drawn) — Ki (SIGMAR1; ligand displacement, radioligand): > 10 µM
CNc1nc(C#Cc2ccccc2)nc2c1ncn2[C@H]1[C@H](O)[C@H](O)[C@@H]2C[C@@H]21 — Ki (OPRK1; cell-free assay): > 10 µM
Cc1ccc(N=Nc2c(N)nc(N)nc2Cl)cc1 — Ki (PPO3; enzyme activity, inhibitor): 5.87 µM
COc1cc2c(cc1OC)CN(CCCCn1ccc3c(OC)cccc31)C2 — Ki (SIGMAR1; ligand displacement, radioligand; cell membranes): 0.149 µM
COc1ccccc1N1CCN(C/C=C/CNC(=O)c2cc3cc(OCCOCCF)ccc3[nH]2)CC1 — Ki (SIGMAR1; cell-free assay): > 10 µM
CNC(=O)[C@@]12C[C@@H]1[C@@H](n1cnc3c(NCc4cccc(Cl)c4)nc(C#Cc4ccccc4)nc31)[C@H](O)[C@@H]2O — Ki (OPRK1; cell-free assay): > 10 µM
N=C(N)N1CCC[C@H]1c1nc(-c2ccc(CCc3ccc(C(F)(F)F)cc3)c(C(F)(F)F)c2)no1 — Ki (Sphingosine kinase 1 (SPHK1, Homo sapiens, UniProt Q9NYA1); enzyme activity, inhibitor): 9 µM
O[C@H]1[C@H](n2cnc3c(NC(C4CCCCC4)C4CCCCC4)nc(Cl)nc32)[C@H]2C[C@@]2(CF)[C@H]1O — Ki (HTR2A; ligand displacement, radioligand): 7 µM
Cc1nc2n(c(=O)c1CCN)CCCC2 — Ki (HTR2A; ligand displacement, radioligand; cell membranes): > 10 µM
CCCC[C@H](NC(=O)[C@H](C)c1c(C)[nH]c2ccc(O)cc12)c1ncc(-c2cc3ccccc3nc2OC)[nH]1 — Ki (Cannabinoid receptor 1 (CNR1, Homo sapiens, UniProt P21554); cell-free assay): 7.28 µM
CNC(=O)[C@@]12C[C@@H]1[C@@H](n1cnc3c(NC)nc(C#Cc4ccccc4Cl)nc31)[C@H](O)[C@@H]2O — Ki (OPRK1; cell-free assay): > 10 µM
Cc1ccc(C(C)C)cc1NC(=O)COC(=O)/C=C/c1ccccc1O — Ki (PPO3; enzyme activity, inhibitor): 2.2 µM
CCCn1nc(C(=O)N2CCCCC2)c2c1CCC(N(C)Cc1ccc(F)cc1)C2 (stereo not drawn) — Ki (SIGMAR1; ligand displacement, radioligand): > 10 µM
CNC(=O)[C@@]12C[C@@H]1[C@@H](n1cnc3c(NCc4cccc(Cl)c4)nc(C#Cc4ccc(F)cc4)nc31)[C@H](O)[C@@H]2O — Ki (OPRK1; cell-free assay): > 10 µM
CCCn1nc(C(=O)N(C)C)c2c1CCC(NCc1ccc(OC)cc1OC)C2 (stereo not drawn) — Ki (SIGMAR1; ligand displacement, radioligand): > 10 µM
CN(CCCCNC(=O)c1cc2ccccc2[nH]1)[C@@H]1Cc2cccc3[nH]c(=O)n(c23)C1 — Ki (HTR2A; ligand displacement, radioligand): 1.44 µM
CS(=O)(=O)CCNCc1ccc(-c2ccc3ncnc(Nc4ccc(OCc5cccc(F)c5)c(Cl)c4)c3c2)o1 — Ki (Hepatic sodium/bile acid cotransporter (SLC10A1, Homo sapiens, UniProt Q14973); transporter uptake, inhibitor): 285 µM
Cc1cccc(CN2CCCC(C(=O)NCCc3cccnc3)CC2)n1 (stereo not drawn) — Ki (OPRK1; cell-free assay): > 10 µM
